Active and inactive are the calls of the source. Unless noted, no cut-off for these calls is given here.

The test system of experiment [1] is SK-BR-3. Kind of experiment: Reduction in HER2 concentration in human SKBR3 cells expressing constitutively active ILK after 24 hrs by Western blot analysis. Format: functional, cell-based. The essentials: (§1)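 PC-3 versus stable PC-3/CA-ILK, or SKBR3 versus transient SKBR3/CA-ILK (electroporation, used 48 h after), treated 24 h in 5% FBS medium; immunoblotting with ECL; representative of three experiments.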

Experiment [2] deals with T1, Scaffold protein ILK (Homo sapiens) (UniProt Q13418).
T1 sequence (whole entry): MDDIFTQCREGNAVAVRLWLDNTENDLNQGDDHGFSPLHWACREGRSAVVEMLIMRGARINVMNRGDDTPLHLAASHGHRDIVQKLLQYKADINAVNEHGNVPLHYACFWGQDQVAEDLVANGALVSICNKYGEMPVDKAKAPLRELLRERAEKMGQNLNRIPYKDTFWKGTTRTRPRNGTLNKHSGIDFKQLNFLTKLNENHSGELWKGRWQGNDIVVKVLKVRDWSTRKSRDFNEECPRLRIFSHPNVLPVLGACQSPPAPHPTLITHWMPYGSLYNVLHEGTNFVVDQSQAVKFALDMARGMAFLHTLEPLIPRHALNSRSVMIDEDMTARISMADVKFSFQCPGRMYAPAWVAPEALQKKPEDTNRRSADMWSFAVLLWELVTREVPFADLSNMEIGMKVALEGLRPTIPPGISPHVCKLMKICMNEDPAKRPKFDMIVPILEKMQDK
Kind of experiment: Inhibition of ILK in human PC3 cells assessed as decrease in phosphorylated p38 concentration by Western blot analysis. The conditions noted are these: PC-3. The format is cell-based. In short, it runs like this: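 PC-3 cells exposed to graded concentrations for 24 h in 5% FBS medium. Immunoblotting for phospho-Tyr397-FAK, ERK1/2, p38 and JNK. Lysis in 1% SDS buffer, primary antibody 1:1000 at 4°C for 2 h, ECL. Three independent experiments.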
Background: In western blotting, separated proteins are transferred to a membrane and probed.

Experiment [3] deals with PC-3. Kind of experiment: Induction of apoptosis in human PC3 cells assessed as early apoptotic cells at 2 uM by annexin V/PI staining (reference value: 5.6%). Format: functional.
Experiment [4] has as its system PC-3. Kind of experiment: Induction of apoptosis in human PC3 cells assessed as late apoptotic cells at 2 uM by annexin V/PI staining (reference value: 9.8%). The format is functional.
Experiment [5] has as its system PC-3. Kind of experiment: Reduction in EGFR concentration in human PC3 cells after 24 hrs by Western blot analysis. Format: functional, cell-based. The essentials:
as §1

The target in experiment [6] is Receptor-type tyrosine-protein kinase FLT3 (Homo sapiens) (UniProt P36888). Kind of experiment: Inhibition of Flt3 at 5 uM assessed as remaining activity. The essentials:
(§2)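 Panel of 20 recombinant kinases, profiled by a commercial vendor.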

For experiment [7], the target named is T2, 3-phosphoinositide-dependent protein kinase 1 (Homo sapiens) (UniProt O15530).
T2 sequence (whole entry): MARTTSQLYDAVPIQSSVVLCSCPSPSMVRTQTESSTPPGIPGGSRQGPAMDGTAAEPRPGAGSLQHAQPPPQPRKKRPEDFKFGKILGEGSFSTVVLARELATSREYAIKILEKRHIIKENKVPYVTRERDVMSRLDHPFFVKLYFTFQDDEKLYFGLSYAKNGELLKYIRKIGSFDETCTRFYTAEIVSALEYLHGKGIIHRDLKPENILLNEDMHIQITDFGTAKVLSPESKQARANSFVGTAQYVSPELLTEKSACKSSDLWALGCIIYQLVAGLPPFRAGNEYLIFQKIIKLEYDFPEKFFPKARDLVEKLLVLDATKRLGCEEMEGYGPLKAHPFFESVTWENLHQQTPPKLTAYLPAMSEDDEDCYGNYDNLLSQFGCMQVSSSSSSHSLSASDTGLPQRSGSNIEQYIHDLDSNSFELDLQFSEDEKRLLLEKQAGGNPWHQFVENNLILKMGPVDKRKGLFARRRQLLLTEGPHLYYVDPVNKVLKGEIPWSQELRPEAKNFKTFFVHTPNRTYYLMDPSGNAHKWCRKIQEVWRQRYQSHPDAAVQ
Kind of experiment: Inhibition of PDK2 in human PC3 cells assessed as Akt Thr-308 dephosphorylation by Western blot analysis. Format: functional, cell-based. The conditions noted are these: PC-3. In short, it runs like this: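 Cells exposed 24 h in 5% FBS medium, final DMSO 0.1%; lysed in 1% SDS/10 mM EDTA/50 mM Tris pH 8.1, equal protein on SDS-PAGE, nitrocellulose, primary antibody 1:1000 at 4°C for 2 h, HRP secondary 1:5000, ECL detection; blots representative of three independent experiments.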

For experiment [8], the system named is SK-BR-3. Kind of experiment: Reduction in YB-1 mRNA expression in human SKBR3 cells after 24 hrs by RT-PCR analysis. The format is functional, cell-based. In short, it runs like this:
(§3)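 PC-3, PC-3/CA-ILK, SKBR3 and SKBR3/CA-ILK cells treated 24 h in 5% FBS medium; total RNA from 1 × 10^6 cells by Trizol, 1 μg reverse-transcribed, then PCR with gene-specific primers and β-actin reference.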

For experiment [9], the target named is T1, Scaffold protein ILK (Homo sapiens). Kind of experiment: Inhibition of ILK in human PC3 cells assessed as decrease in MLC phosphorylation by Western blot analysis. The format is cell-based. The conditions noted are these: PC-3. The essentials:
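PC-3 and MDA-MB-231 cells exposed 24 h in 5% FBS medium across a concentration series. Phospho-GSK3β (Ser9) and phospho-MLC (Thr18/Ser19) detected by immunoblot: SDS lysis, primary 1:1000 at 4°C for 2 h, HRP secondary, ECL. Representative of three experiments.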

The subject of experiment [10] is PC-3. Kind of experiment: Antiproliferative activity against human PC3 cells expressing constitutively active ILK assessed as cell viability by MTT assay. The format is functional, cell-based. The essentials:
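Stable PC-3 clones expressing GFP-CA-ILK (or GFP), made by electroporation, G418 250 μg/mL for one week and GFP sorting. Treated 24 h in 5% FBS medium. Viability by MTT, 0.25 mg/mL, 1 h at 37°C, A570. n = 6, mean ± SD.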

Experiment [11] has as its target Protein kinase C alpha type (Homo sapiens) (UniProt P17252). Kind of experiment: Inhibition of PKCalpha at 5 uM assessed as remaining activity.
Experiment [12] addresses Hepatocyte growth factor receptor (Homo sapiens) (UniProt P08581). Kind of experiment: Inhibition of Met at 5 uM assessed as remaining activity. In short, it runs like this:
as §2

Experiment [13] concerns PC-3. Kind of experiment: Induction of apoptosis in human PC3 cells assessed as late apoptotic cells at 1 uM by annexin V/PI staining (reference value: 9.8%). Format: functional.
Experiment [14] deals with PC-3. Kind of experiment: Suppression of tumor growth in human PC3 cells xenografted in nude mouse at 50 mg/kg/day, po administered for 35 days relative to control. The format is functional. In short, it runs like this:
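Male NCr athymic nude mice, s.c. 0.5 × 10^6 PC-3 cells in 50% Matrigel; established tumors randomized (n=6) to daily oral gavage in 0.5% methylcellulose/0.1% Tween 80 in water, 10 μL/g, 35 days; weekly caliper volume = width² × length × 0.52; mean ± SEM, ANOVA or t-test.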
A general note: A xenograft is tissue or cells of one species grown in another, often human tumour cells in immunodeficient mice.

Experiment [15] addresses Tyrosine-protein kinase JAK3 (Homo sapiens) (UniProt P52333). Kind of experiment: Inhibition of Jak3 at 5 uM assessed as remaining activity. The essentials:
as §2

Experiment [16] concerns SK-BR-3. Kind of experiment: Reduction in YB-1 mRNA expression in human SKBR3 cells expressing constitutively active ILK after 24 hrs by RT-PCR analysis. The format is functional, cell-based. The essentials:
as §3

Chain of Receptor-type tyrosine-protein kinase FLT3 (Homo sapiens) (P36888 whole entry): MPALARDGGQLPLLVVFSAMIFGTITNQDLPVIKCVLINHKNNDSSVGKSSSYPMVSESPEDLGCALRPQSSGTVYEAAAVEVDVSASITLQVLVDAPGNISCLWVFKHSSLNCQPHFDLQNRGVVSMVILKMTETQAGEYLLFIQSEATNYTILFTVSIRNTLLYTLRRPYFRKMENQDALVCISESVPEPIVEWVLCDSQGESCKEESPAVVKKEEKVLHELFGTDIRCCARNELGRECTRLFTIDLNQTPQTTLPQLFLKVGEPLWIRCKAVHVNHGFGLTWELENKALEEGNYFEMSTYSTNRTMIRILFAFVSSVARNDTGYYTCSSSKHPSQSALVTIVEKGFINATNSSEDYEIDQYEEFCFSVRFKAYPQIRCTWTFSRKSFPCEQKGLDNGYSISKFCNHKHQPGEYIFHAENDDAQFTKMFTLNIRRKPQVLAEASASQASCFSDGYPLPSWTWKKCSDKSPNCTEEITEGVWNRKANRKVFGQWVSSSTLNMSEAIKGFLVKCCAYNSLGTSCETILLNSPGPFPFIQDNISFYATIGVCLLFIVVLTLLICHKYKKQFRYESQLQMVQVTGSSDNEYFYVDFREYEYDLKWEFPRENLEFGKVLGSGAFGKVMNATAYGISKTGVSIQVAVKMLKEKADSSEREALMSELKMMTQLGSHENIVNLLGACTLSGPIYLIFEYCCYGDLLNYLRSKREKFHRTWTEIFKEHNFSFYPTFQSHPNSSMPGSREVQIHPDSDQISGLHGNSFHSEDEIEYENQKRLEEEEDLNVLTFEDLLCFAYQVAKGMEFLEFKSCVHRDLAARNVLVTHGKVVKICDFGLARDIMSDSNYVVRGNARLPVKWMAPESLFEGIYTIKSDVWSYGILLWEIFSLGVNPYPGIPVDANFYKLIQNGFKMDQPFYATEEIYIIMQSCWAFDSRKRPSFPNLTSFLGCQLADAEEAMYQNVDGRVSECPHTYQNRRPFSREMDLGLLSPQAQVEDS
Chain of Hepatocyte growth factor receptor (Homo sapiens) (P08581 whole entry): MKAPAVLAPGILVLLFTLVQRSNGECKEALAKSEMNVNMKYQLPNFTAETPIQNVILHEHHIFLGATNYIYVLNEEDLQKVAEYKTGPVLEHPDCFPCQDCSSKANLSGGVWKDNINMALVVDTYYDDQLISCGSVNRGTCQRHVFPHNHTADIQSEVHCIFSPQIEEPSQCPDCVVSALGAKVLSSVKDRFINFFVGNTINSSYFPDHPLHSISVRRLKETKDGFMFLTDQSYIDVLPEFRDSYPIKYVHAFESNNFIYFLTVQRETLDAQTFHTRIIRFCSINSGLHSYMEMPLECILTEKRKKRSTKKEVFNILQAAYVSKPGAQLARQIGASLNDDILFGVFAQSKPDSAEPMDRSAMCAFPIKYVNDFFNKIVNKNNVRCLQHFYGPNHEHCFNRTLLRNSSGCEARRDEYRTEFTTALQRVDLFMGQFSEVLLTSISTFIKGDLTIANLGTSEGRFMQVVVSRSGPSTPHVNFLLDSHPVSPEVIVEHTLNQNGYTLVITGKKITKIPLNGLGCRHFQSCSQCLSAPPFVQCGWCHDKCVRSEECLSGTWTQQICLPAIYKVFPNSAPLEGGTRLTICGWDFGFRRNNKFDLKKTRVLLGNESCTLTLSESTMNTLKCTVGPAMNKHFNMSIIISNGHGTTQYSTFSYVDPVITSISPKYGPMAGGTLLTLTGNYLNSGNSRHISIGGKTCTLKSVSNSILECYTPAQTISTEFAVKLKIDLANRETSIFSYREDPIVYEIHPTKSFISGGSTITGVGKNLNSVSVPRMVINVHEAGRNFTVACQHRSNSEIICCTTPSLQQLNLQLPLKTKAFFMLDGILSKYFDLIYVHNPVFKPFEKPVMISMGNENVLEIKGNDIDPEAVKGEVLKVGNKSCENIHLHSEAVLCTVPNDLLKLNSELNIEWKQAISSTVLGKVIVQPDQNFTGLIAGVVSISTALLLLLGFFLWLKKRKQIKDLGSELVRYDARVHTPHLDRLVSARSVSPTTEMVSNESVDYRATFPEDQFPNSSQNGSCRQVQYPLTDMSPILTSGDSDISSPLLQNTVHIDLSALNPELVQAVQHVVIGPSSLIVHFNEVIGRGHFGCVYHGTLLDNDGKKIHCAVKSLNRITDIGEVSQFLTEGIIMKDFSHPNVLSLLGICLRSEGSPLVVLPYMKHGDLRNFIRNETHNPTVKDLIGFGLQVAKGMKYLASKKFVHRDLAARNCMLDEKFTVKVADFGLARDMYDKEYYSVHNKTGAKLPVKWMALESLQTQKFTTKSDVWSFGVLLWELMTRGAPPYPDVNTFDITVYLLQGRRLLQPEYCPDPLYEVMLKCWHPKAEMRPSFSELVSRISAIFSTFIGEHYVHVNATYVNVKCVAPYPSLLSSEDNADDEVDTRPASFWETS
Chain of Tyrosine-protein kinase JAK3 (Homo sapiens) (P52333 whole entry): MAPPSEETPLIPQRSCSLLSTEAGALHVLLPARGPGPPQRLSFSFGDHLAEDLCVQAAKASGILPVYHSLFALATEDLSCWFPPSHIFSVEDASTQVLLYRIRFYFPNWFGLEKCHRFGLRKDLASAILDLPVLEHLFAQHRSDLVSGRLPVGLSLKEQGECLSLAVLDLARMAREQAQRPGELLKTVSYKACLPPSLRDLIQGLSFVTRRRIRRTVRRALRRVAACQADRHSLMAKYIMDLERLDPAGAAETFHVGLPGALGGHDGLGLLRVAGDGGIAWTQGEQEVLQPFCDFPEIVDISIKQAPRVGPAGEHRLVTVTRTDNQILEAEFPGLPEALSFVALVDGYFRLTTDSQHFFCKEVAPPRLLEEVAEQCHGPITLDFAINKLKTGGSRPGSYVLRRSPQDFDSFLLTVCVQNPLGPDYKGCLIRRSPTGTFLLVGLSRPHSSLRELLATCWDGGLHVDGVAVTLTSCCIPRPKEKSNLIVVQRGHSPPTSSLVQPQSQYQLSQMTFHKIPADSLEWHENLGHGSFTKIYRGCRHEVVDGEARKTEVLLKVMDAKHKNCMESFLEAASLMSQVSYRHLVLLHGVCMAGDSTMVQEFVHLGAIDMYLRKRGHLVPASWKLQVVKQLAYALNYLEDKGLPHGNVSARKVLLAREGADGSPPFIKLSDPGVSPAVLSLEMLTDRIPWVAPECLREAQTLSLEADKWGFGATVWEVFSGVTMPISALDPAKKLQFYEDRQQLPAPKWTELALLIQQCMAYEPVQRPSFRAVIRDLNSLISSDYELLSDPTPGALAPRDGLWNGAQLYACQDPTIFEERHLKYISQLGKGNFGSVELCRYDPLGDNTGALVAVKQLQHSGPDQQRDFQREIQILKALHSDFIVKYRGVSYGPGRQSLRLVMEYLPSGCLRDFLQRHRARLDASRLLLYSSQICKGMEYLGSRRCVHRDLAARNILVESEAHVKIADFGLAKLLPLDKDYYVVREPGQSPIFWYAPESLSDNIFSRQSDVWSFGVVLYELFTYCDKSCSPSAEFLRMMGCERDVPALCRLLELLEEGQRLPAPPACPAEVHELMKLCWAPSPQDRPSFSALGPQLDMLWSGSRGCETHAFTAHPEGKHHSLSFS

On to `CNC(=O)CCc1cc(-c2ccc(-c3ccc(C(F)(F)F)cc3)cc2)n(-c2ccc(N3CCNCC3)cc2)n1`, for which the outcome in the experiment on SK-BR-3 [1] and in the experiment on SK-BR-3 [16] was inactive. In experiment [2], the inhibition result was “Dose-dependent effect”. The Activity in the experiment on PC-3 [3] is 7.1%; with PC-3 [4], 11.6%; in the experiment with PC-3 [5], “Dose-dependent effect”; in experiment [6], 66%; in the experiment with SK-BR-3 [8], “Dose-dependent effect”; in experiment [11] it was 97%. In addition, the Activity in experiment [12] came to 110%; with PC-3 [13], 10.1%; with PC-3 [14], 62%; in [15], 128%. Also, the inhibition result (in experiment [7]; in the experiment on PC-3 [10]) was “inactive” each time. The inhibition result in experiment [9] was “Active”.
